SMILES strings stand for the structures.

Assay [1] has as its target T1, Tyrosinase (Agaricus bisporus) (UniProt O42713).
T1 sequence (whole entry): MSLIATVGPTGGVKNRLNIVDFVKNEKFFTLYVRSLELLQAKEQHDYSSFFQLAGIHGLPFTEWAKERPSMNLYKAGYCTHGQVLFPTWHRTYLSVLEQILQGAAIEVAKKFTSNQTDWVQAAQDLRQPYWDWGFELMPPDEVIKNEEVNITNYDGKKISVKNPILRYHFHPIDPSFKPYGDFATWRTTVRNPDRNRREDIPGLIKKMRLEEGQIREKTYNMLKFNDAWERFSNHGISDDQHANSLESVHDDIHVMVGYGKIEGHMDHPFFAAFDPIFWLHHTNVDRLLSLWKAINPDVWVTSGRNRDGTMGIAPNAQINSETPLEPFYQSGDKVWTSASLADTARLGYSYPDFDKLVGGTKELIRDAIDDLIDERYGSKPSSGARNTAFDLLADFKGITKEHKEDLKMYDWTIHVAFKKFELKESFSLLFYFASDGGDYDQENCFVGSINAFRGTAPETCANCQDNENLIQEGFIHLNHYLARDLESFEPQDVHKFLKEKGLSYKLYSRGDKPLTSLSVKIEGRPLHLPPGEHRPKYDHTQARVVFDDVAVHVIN
Briefly: Inhibition of mushroom tyrosinase using L-tyrosine as substrate at 50 uM after 30 mins by spectrophotometric analysis. Put shortly:
(§1)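 Mushroom tyrosinase (1000 units) was added to a mixture of 1 mM L-tyrosine and 50 mM phosphate buffer, pH 6.5, with test compound at the stated concentration. After 30 min at 25 °C, dopachrome formation was measured spectrophotometrically at OD492 and expressed as percent inhibition. Values are means ± S.E. of three experiments.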

For assay [2], the target named is T1, Tyrosinase (Agaricus bisporus). Briefly: Inhibition of mushroom tyrosinase using L-tyrosine as substrate at 1 uM after 30 mins by spectrophotometric analysis. The method in brief: (§2)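 Mushroom tyrosinase (20 µL of 1000 units aqueous solution) in a 200 µL mixture with 1 mM L-tyrosine in 50 mM phosphate buffer, pH 6.5. Incubated 30 min at 25 °C; dopachrome read at 492 nm. Percent inhibition was measured at three doses per compound, in triplicate, to build dose–response curves.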

Assay [3] shares this target. The assay is described as follows: Inhibition of mushroom tyrosinase using L-tyrosine as substrate at 0.5 uM after 30 mins by spectrophotometric analysis. The method in brief: as §2
The target is the same in assay [4]. The assay is described as follows: Inhibition of mushroom tyrosinase using L-tyrosine as substrate at 20 uM after 30 mins by spectrophotometric analysis. Put shortly:
as §1

Assay [5] has the same target. Briefly: Inhibition of mushroom tyrosinase using L-tyrosine as substrate at 30 uM after 30 mins by spectrophotometric analysis. Put shortly: as §1
In a further assay the target is T2, Tyrosinase (Agaricus bisporus, UniProt O42713).
T2 sequence (O42713 whole entry): T1 sequence (whole entry)
Briefly: (§3) Inhibition of mushroom tyrosinase using L-tyrosine as substrate after 30 mins by spectrophotometric analysis. The method in brief:
(§4)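 Mushroom tyrosinase (1000 units) was added to assay mixture containing 1 mM L-tyrosine in 50 mM phosphate buffer, pH 6.5. Incubation ran 30 min at 25 °C, and dopachrome was read at 492 nm. Dose-dependent inhibition was run in triplicate at three doses. IC50 was taken from the inhibitor concentration versus product formation curve.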

Assay [6] concerns the target T1, Tyrosinase (Agaricus bisporus). The description is as §3. The method in brief:
as §4

The target is the same in assay [7]. The assay is described as follows: Inhibition of mushroom tyrosinase using L-tyrosine as substrate at 5 uM after 30 mins by spectrophotometric analysis. The method in brief: as §1
Assay [8] has the same target. The assay is described as follows: Inhibition of mushroom tyrosinase using L-tyrosine as substrate at 10 uM after 30 mins by spectrophotometric analysis. The method in brief: as §2
For assay [9] the target is unchanged. The assay is described as follows: Inhibition of mushroom tyrosinase using L-tyrosine as substrate at 80 uM after 30 mins by spectrophotometric analysis. Put shortly:
as §1

For assay [10] the target is unchanged. Briefly: Inhibition of mushroom tyrosinase using L-tyrosine as substrate at 15 uM after 30 mins by spectrophotometric analysis. The method in brief:
as §1

In the case of `COc1cc(/N=N/c2ccc(O)c(OC)c2)cc(OC)c1`, the inhibition in assay [1] is 1.03%.

In turn, `COc1cc(/N=N/c2ccc(O)cc2OC)cc(OC)c1` had an inhibition in assay [1] of 8.9%.

Turning to `Oc1cc(O)cc(/N=N/c2ccc(O)cc2O)c1`, the inhibition in assay [1] was 41.5%.

Regarding `Oc1ccc(/C=C/c2cc(O)cc(O)c2)cc1` [RESVERATROL], the inhibition in assay [2] was 16.3%; in assay [3], 13.7%; in assay [4] it was 47.3%; in assay [5], 47.8%; in [6], “Dose-dependent effect”; in assay [7], 27.1%. This compound registered an inhibition in assay [8] of 38%. The compound further displayed an IC50 at Tyrosinase of 26.6 µM.

For `COc1ccc(OC)c(/N=N/c2ccc(O)c(OC)c2)c1`, the inhibition in [1] was 0.44%.

In the case of `COc1cc(/N=N/c2ccc(O)cc2)cc(OC)c1`, the inhibition in assay [4] was 46%; in assay [6], “Dose-dependent effect”; in [1], 56.2%; in assay [7] it was 8.4%; in [9], 61.4%. On Tyrosinase, this compound registered an IC50 of 50.2 µM.

`COc1ccc(/N=N/c2cc(OC)ccc2OC)c(O)c1` displayed an inhibition in assay [1] of 6.38%.

`COc1ccc(OC)c(/N=N/c2ccc(O)cc2O)c1`: in [1], the inhibition stood at 27.8%.

With `Oc1ccc(/N=N/c2cc(O)cc(O)c2)cc1`, the inhibition in [10] was 7.6%; in [5], 44.3%; in [6], “Dose-dependent effect”; in assay [1], 72.8%. The IC50 at Tyrosinase was determined as 36.3 µM.

In the case of `COc1cc(/N=N/c2ccc(O)cc2O)cc(OC)c1`, in assay [1], the inhibition is 48.5%.

For the origin of these results see ChEMBL document CHEMBL2203153, “Synthesis of novel azo-resveratrol, azo-oxyresveratrol and their derivatives as potent tyrosinase inhibitors” (Bioorg Med Chem Lett, 2012).
